# Laboratory results from ChEMBL document CHEMBL1275336, “Identification of a novel pyrrole derivative endowed with antimycobacterial activity and protection index comparable to that of the current antitubercular drugs streptomycin and rifampin” (Bioorg Med Chem, 2010).
# Assays:
# [1] = test system: Mycobacterium tuberculosis; experiment: Antimycobacterial activity against isoniazid-resistant Mycobacterium tuberculosis after 3 to 28 days by twofold dilution method; assay type: functional
# In short: (§1)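 Twofold agar dilution in Middlebrook 7H11 with 10% OADC; plates held at 37 °C for 3 or 28 days. MIC is the lowest concentration giving complete inhibition of visible mycobacterial growth. Rifampin, streptomycin and BM521 served as references.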
# [2] = test system: Mycobacterium tuberculosis; experiment: Antimycobacterial activity against rifampin-resistant Mycobacterium tuberculosis after 3 to 28 days by twofold dilution method; assay type: functional; in short: as §1
Compound,MIC [1] [µg/mL],MIC [2] [µg/mL]
CSc1ccc(-c2cc(CN3CCSCC3)c(C)n2-c2ccc(F)cc2)cc1,> 16,0.25
Cc1ccc(-c2cc(CN3CCSCC3)c(C)n2-c2ccc(F)cc2)cc1,32,0.5
CO[C@H]1/C=C/O[C@@]2(C)Oc3c(C)c(O)c4c(O)c(c(/C=N/N5CCN(C)CC5)c(O)c4c3C2=O)NC(=O)/C(C)=C\C=C\[C@H](C)[C@H](O)[C@@H](C)[C@@H](O)[C@@H](C)[C@H](OC(C)=O)[C@@H]1C [RIFAMPIN],0.8,> 64
CN[C@@H]1[C@H](O[C@H]2[C@H](O[C@H]3[C@H](O)[C@@H](O)[C@H](N=C(N)N)[C@@H](O)[C@@H]3N=C(N)N)O[C@@H](C)[C@]2(O)C=O)O[C@@H](CO)[C@H](O)[C@H]1O [STREPTOMYCIN],0.5,0.5
